{"data": "Measurements of several laboratories", "ADRA2A": "Alpha-2A adrenergic receptor (ADRA2A, Homo sapiens, UniProt P08913)", "CA1": "Carbonic anhydrase 1 (CA1, Homo sapiens, UniProt P00915)", "CA2": "Carbonic anhydrase 2 (CA2, Homo sapiens, UniProt P00918)", "note": "Lines come from different studies, so protocols differ."}
{"Compound": "Cc1cc(Oc2ncccc2CN2CCN(c3ccc(F)c(F)c3)CC2)ccc1-c1c(C)c(=O)[nH]c(=O)n1C", "target": "ADRA2A", "test": "ligand displacement, radioligand", "Ki": "418 nM"}
{"Compound": "O=C(Oc1ccc(Br)cc1)c1ccc(=O)oc1", "target": "CA1", "test": "enzyme activity, inhibitor, stopped-flow", "Ki": "> 100000 nM"}
{"Compound": "Cc1cc(Oc2ncccc2CN2CCN(c3ccccn3)CC2)ccc1-c1c(C)c(=O)[nH]c(=O)n1C", "target": "ADRA2A", "test": "ligand displacement, radioligand", "Ki": "123 nM"}
{"Compound": "COc1cc(C)c(/C=C/C(C)=C/C=C/C(C)=C/C(=O)O)c(C)c1C", "target": "CA2", "test": "enzyme activity, inhibitor, absorbance", "Ki": "7940 nM"}
{"Compound": "Cc1ccc(C(=O)Nc2nnc(S(N)(=O)=O)s2)cc1", "target": "CA2", "test": "enzyme activity, inhibitor, stopped-flow", "Ki": "21.1 nM"}
{"Compound": "CC(C)(C(=O)O)c1ccc(C(O)CCCN2CCC(C(O)(c3ccccc3)c3ccccc3)CC2)cc1 (stereo not drawn)", "target": "CA1", "test": "enzyme activity, inhibitor", "Ki": "13100 nM"}
{"Compound": "Cc1ccc(CCC(=O)Nc2nnc(S(N)(=O)=O)s2)cc1", "target": "CA2", "test": "enzyme activity, inhibitor, stopped-flow", "Ki": "11.8 nM"}
{"Compound": "CCOCCn1c(C2CCN(CCc3ccc(C(C)(C)C(=O)O)cc3)CC2)nc2ccccc21", "target": "CA1", "test": "enzyme activity, inhibitor", "Ki": "9530 nM"}
{"Compound": "Cc1cc(Oc2ncccc2CN2CCN(c3cccc(C)c3C)CC2)ccc1-c1c(C)c(=O)[nH]c(=O)n1C", "target": "ADRA2A", "test": "ligand displacement, radioligand", "Ki": "41.9 nM"}
{"Compound": "Cc1ccc(-n2cc(CNC(=O)c3ccc(=O)oc3)nn2)cc1", "target": "CA1", "test": "enzyme activity, inhibitor, stopped-flow", "Ki": "> 100000 nM"}
{"Compound": "Cc1cc(Oc2ncccc2CN2CCN(c3ccccc3O)CC2)ccc1-c1c(C)c(=O)[nH]c(=O)n1C", "target": "ADRA2A", "test": "ligand displacement, radioligand", "Ki": "57 nM"}
{"Compound": "CC1=C(/C=C/C(C)=C/C=C/C(C)=C\\C(=O)O)C(C)(C)CCC1", "target": "CA1", "test": "enzyme activity, inhibitor", "Ki": "5750 nM"}
{"Compound": "COc1ccc(-n2cc(COC(=O)c3ccc(=O)oc3)nn2)cc1", "target": "CA1", "test": "enzyme activity, inhibitor, stopped-flow", "Ki": "> 100000 nM"}
{"Compound": "Cc1cc(Oc2ncccc2CN2CCN(c3ccccc3C(F)(F)F)CC2)ccc1-c1c(C)c(=O)[nH]c(=O)n1C", "target": "ADRA2A", "test": "ligand displacement, radioligand", "Ki": "175 nM"}
{"Compound": "O=C(O)COCCN1CCN(C(c2ccccc2)c2ccc(Cl)cc2)CC1 (stereo not drawn)", "target": "CA1", "test": "enzyme activity, inhibitor", "Ki": "9900 nM"}
{"Compound": "NS(=O)(=O)c1nnc(NC(=O)C2CCC3(CCCC3)CC2)s1", "target": "CA2", "test": "enzyme activity, inhibitor, stopped-flow", "Ki": "59.4 nM"}
{"Compound": "Cc1cc(Oc2ncccc2CN2CCN(c3ccc([N+](=O)[O-])cc3C(F)(F)F)CC2)ccc1-c1c(C)c(=O)[nH]c(=O)n1C", "target": "ADRA2A", "test": "ligand displacement, radioligand", "Ki": "2110 nM"}
{"Compound": "O=C(NCc1cn(-c2ccc([N+](=O)[O-])cc2)nn1)c1ccc(=O)oc1", "target": "CA1", "test": "enzyme activity, inhibitor, stopped-flow", "Ki": "> 100000 nM"}
